Assay results: ChEMBL document CHEMBL2146402, “Cytotoxic lignans from fruits of Cleistanthus indochinensis: synthesis of cleistantoxin derivatives” (J Nat Prod, 2012)
Active and inactive are the calls of the source. The calls are words filed in the database; no cut-off is given here.

Tests used:
Type in all cases: functional, cell-based
[1] = tested on: KB; assay: Cytotoxicity against human KB cells after 72 hrs by neutral red assay
Summary of the method: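 KB human nasopharynx carcinoma cells grown in D-MEM with 10% fetal calf serum, 2 mM L-glutamine, penicillin G, streptomycin and gentamicin. Seeded at 3 × 10³ cells/mL and exposed to compounds (stocks in DMSO/H₂O 1:9) for 72 h at 37 °C in air/CO₂ 95:5. Living cells stained with neutral red, OD read at 540 nm. IC50 is the concentration reducing growth to 50% of control. Taxotere reference.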

[2] = tested on: KB; assay: Cytotoxicity against human KB cells at 100 ug/mL after 72 hrs by neutral red assay
[3] = tested on: MCF7; assay: Cytotoxicity against human MCF7 cells
[4] = tested on: HT-29; assay: Cytotoxicity against human HT-29 cells
[5] = Cytotoxicity against human MCF7/R cells; conditions: MCF7R

SMILES	IC50 [1]	Activity [2]	other results
COc1c2c(cc3c1[C@H]1C(=O)OC[C@H]1[C@H](C(=O)NC1CCCCCC1)[C@@H]3c1ccc3c(c1)OCO3)OCO2	26 µg/mL	–	–
COc1c2c(cc3c1[C@H]1C(=O)OC[C@H]1[C@H](C(=O)N1CCCCC1)[C@@H]3c1ccc3c(c1)OCO3)OCO2	42 µg/mL	–	–
COc1c2c(cc3c1[C@H]1C(=O)OC[C@H]1[C@H](C(=O)NCc1ccc(F)cc1)[C@@H]3c1ccc3c(c1)OCO3)OCO2	–	inactive	–
COc1c2c(cc3c1[C@H]1C(=O)OC[C@H]1[C@H](C(=O)NC1CCCC1)[C@@H]3c1ccc3c(c1)OCO3)OCO2	–	inactive	–
COc1c2c(cc3c1[C@H]1C(=O)OC[C@H]1[C@H](C(=O)NCc1ccco1)[C@@H]3c1ccc3c(c1)OCO3)OCO2	–	inactive	–
COc1c2c(cc3c1[C@H]1C(=O)OC[C@H]1[C@H](C(=O)O)[C@@H]3c1ccc3c(c1)OCO3)OCO2	–	inactive	–
COc1c2c(cc3c1[C@H]1C(=O)OC[C@H]1[C@H](C(=O)n1ccnc1)[C@@H]3c1ccc3c(c1)OCO3)OCO2	–	inactive	–
COc1c2c(cc3c1[C@H]1C(=O)OC[C@H]1[C@H](C(=O)NCc1ccc(Cl)c(Cl)c1)[C@@H]3c1ccc3c(c1)OCO3)OCO2	–	inactive	–
COc1c2c(cc3c1[C@H]1C(=O)OC[C@H]1[C@H](C(=O)N(Cc1ccccc1)Cc1ccccc1)[C@@H]3c1ccc3c(c1)OCO3)OCO2	–	inactive	–
COc1c2c(cc3c1[C@H](O)[C@H]1COC(=O)[C@@H]1[C@@H]3c1ccc3c(c1)OCO3)OCO2 [CLEISTANTOXIN]	22 nM	–	IC50 [3]: 36 nM; IC50 [4]: 35 nM; IC50 [5]: 14 nM
COc1c2c(cc3c1[C@@H]1OC(=O)[C@H]([C@@H]3c3ccc4c(c3)OCO4)[C@@H]1CO)OCO2 [NEOCLEISTANTOXIN]	1400 nM	–	–
COc1c2c(cc3c1[C@@H](C#N)[C@H]1COC(=O)[C@@H]1[C@@H]3c1ccc3c(c1)OCO3)OCO2	1.2 µg/mL	–	–
